Series [1] in a line: Dissociation constant (PKa) was determined. The series is classed as physicochemical.
Series [2] in a line: Nitrite production was measured with Sievers 280 nitric oxide analyzer chemiluminescence. The series is classed as ADME. In a few lines:
(§1)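 Oxyhemoglobin reacted with hydroxyurea derivatives at 50 mM in 0.1 M sodium phosphate, pH 7.3; nitrite and nitrate products quantified by nitric oxide analyzer chemiluminescence; n = 3.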

A short description of series [3]: Apparent rate constant was determined. The series is classed as ADME. In outline: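 Adult human oxyhemoglobin (70 μM in heme; also HbS) in 0.1 M sodium phosphate, pH 7.3, mixed with hydroxyurea derivative at 50 mM (5 mM for one poorly soluble analogue), 25 °C under air. UV-visible absorption recorded every 5 min for up to 12 h. Apparent first-order rate constant in min^-1 derived from the spectral kinetics; mean ± SD, n = 3.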

A short description of series [4]: Half peak chemical potential versus Ag/Agcl was determined. The series is classed as ADME.
Series [5] is described as follows: Nitrate production was measured with Sievers 280 nitric oxide analyzer chemiluminescence. The series is classed as ADME. In outline: as §1

The term pKa denotes the negative logarithm of the acid dissociation constant. Higher therefore signals a group that holds its proton tightly. In turn, `CCN(CC)C(=O)NO` showed a pKa in series [1] of 10.8. In series [2], this molecule came in with a Nitrite of 6.1 µM. The rate constant app in series [3] was found to be 0.00226 min⁻¹. Also, the Ep2/2 in series [4] came to 705 mV. The Nitrate in series [5] is 18.5 µM.

In turn, `COc1ccc(NC(=O)NO)cc1` had a pKa in series [1] of 10.2. Also, in series [3], the rate constant app turned out to be 0.00194 min⁻¹. Besides, the Ep2/2 in series [4] is 560 mV.

Take `CN(O)C(N)=O`: the pKa in series [1] is 9.95. The same molecule displayed a Nitrite in series [2] of 6.3 µM. Further, the rate constant app in series [3] stood at 0.0393 min⁻¹. The same molecule came in with an Ep2/2 in series [4] of 588 mV. Moreover, the Nitrate in series [5] was determined as 7.5 µM.

In series [1], `O=C(NO)Nc1ccccc1` displayed a pKa of 10.3. Besides, the Nitrite in series [2] worked out at 7.3 µM. Also, the rate constant app in series [3] was 0.0624 min⁻¹. Moreover, the Ep2/2 in series [4] came out at 433 mV. Also, the Nitrate in series [5] worked out at 26.1 µM.

As for `CCCCNC(=O)NO`, the pKa in series [1] was found to be 11. Besides, the Nitrite in series [2] amounted to 2.4 µM. In series [3], the rate constant app stood at 0.00856 min⁻¹. In series [4], this molecule came in with an Ep2/2 of 693 mV. Moreover, the Nitrate in series [5] was 3.5 µM.

In series [2], `CONC(N)=O` came in with a Nitrite of 0 µM. In series [5], the Nitrate came to 0 µM.

In turn, `NC(=O)NO` [HYDROXYUREA] displayed a pKa in series [1] of 10.7. In series [2], the Nitrite amounted to 9.4 µM. For the same molecule, the rate constant app in series [3] was 0.000754 min⁻¹. The same molecule displayed an Ep2/2 in series [4] of 948 mV. In series [5], the Nitrate came to 25.1 µM.
